Measurements from different studies.
Target: Non-receptor tyrosine-protein kinase TNK1 (TNK1, Homo sapiens, UniProt Q13470)
Sequence (Q13470 1-666, as in one of the studies): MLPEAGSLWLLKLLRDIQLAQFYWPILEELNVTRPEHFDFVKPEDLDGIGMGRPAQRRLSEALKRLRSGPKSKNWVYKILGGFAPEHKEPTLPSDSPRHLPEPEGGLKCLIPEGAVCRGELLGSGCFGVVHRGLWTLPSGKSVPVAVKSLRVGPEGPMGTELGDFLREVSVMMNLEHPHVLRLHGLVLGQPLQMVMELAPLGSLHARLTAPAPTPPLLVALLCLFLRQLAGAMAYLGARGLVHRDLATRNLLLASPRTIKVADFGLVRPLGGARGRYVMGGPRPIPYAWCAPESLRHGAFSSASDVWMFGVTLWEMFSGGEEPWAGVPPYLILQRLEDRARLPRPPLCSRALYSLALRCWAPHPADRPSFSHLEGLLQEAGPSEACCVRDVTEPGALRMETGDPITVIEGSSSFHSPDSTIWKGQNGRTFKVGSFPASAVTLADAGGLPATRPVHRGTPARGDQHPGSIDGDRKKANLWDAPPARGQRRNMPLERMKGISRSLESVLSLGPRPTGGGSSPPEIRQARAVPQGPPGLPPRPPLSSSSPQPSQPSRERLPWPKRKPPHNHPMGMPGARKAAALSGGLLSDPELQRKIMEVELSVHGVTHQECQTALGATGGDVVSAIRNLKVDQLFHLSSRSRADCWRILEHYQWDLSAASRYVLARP

O=C(c1ccc(Nc2ncc(Cl)c(-c3cc4ccccc4s3)n2)cc1)N1CCC(N2CCCC2)CC1
remaining binding (binding, competition with immobilised ligand; 1 µM): 15%

N[C@H]1CCN(c2nccc(-c3cnn4ncccc34)n2)C1
remaining binding (binding; 1 µM): 0%

O=C(Nc1c[nH]nc1C(=O)NC1CCNCC1)c1cc(F)cc(F)c1
remaining binding (binding, competition with immobilised ligand; 1 µM): 38%

O=C(NCCCN1CCOCC1)c1ccc(Nc2ncc(Cl)c(-c3ccc(Cl)s3)n2)cc1
remaining binding (binding, competition with immobilised ligand; 1 µM): 36%

Cc1noc([C@H]2C[C@@H](c3ccc(C(F)(F)F)cc3)CN(C(=O)N3CCS(=O)(=O)C3)C2)n1
remaining binding (cell-free assay, competition with immobilised ligand; 1 µM): 100%

CCN1CCN(Cc2ccc(C(=O)Nc3ccc(C)c(Oc4ccc5c(c4)CC(=O)N5)c3)cc2C(F)(F)F)CC1
remaining binding (binding, competition with immobilised ligand; 1 µM): 100%

CC(C)CC(=O)N1CCc2nc(-c3ccc(Br)cc3)nc(N(C)Cc3ccccc3)c2C1
remaining binding (cell-free assay, competition with immobilised ligand; 0.1 µM): 100%

CNC(=O)[C@@H]1CC[C@@H](n2c(-c3ccc4cnccc4c3)nc3ccc(C(=O)NCc4cccc(C(N)=O)c4)cc32)C1
remaining binding (binding, competition with immobilised ligand; 1 µM): 97%

O=C(Nc1ccc(Oc2ccc(F)cc2)cc1)N1CCc2ncccc2[C@H]1c1ccc(F)cc1
remaining binding (cell-free assay, competition with immobilised ligand; 1 µM): 96%

F[C@@H]1CCN(c2nccc(-c3cnn4ncccc34)n2)C1
remaining binding (binding; 1 µM): 87%

O=C(Nc1cccnn1)N1CCC(=Cc2cccc(Oc3ccc(C(F)(F)F)cn3)c2)CC1
remaining binding (cell-free assay, competition with immobilised ligand; 1 µM): 98%

CN(c1nccc(-c2cnn3ncccc23)n1)C1CC1
remaining binding (binding; 1 µM): 84%

CC1=C(C#N)C(c2ccc3c(c2)c(NC(=O)c2ccccc2C)nn3C)C(C#N)=C(C)N1
remaining binding (cell-free assay, competition with immobilised ligand; 1 µM): 76%

C=CC(=O)N1CCC(C(=O)NCC(=O)N2CCN(c3nc(-c4cnc(N)nc4C(F)F)nc(N4CCOCC4)n3)CC2)CC1
remaining binding (binding, competition with immobilised ligand; 1 µM): 83%

CNC(=O)Nc1ccc2c(c1)CC[C@@]21OC(=O)N(CC(=O)N(Cc2ccc(F)cc2)[C@@H](C)C(F)(F)F)C1=O
remaining binding (cell-free assay, competition with immobilised ligand; 1 µM): 86%

O=C(c1ccc(Nc2ncc(Cl)c(-c3ccc(Cl)s3)n2)cc1)N1CCC(N2CCCC2)CC1
remaining binding (binding, competition with immobilised ligand; 1 µM): 13%

CN(CCCC(F)(F)F)c1nccc(-c2cnn3ncccc23)n1
remaining binding (binding; 1 µM): 83%

Nc1ncc2c(n1)-c1c([nH]c3ccc(C#CC4CC4)cc13)CCCC2
remaining binding (binding, competition with immobilised ligand; 1 µM): 100%

CN(C)c1nccc(-c2cnc3ncccn23)n1
remaining binding (binding; 1 µM): 100%

COc1cc(C(=O)N2CCC(N3CCN(C)CC3)CC2)ccc1Nc1ncc2c(n1)N(C)c1ccccc1C(=O)N2C
remaining binding (binding, competition with immobilised ligand; 10 µM): 2.8%

COc1cc(-c2cn(C3CCc4c(F)cccc4N(CC(F)(F)F)C3=O)nn2)ccc1-n1cnc(C)c1 (stereo not shown)
remaining binding (cell-free assay, competition with immobilised ligand; 1 µM): 100%

C[C@@H]1CCN(c2nccc(-c3cnn4ncccc34)n2)C1
remaining binding (binding; 1 µM): 100%
